Measurements as given in ChEMBL document CHEMBL4265908, “Structure-activity and structure-property relationships of novel Nrf2 activators with a 1,2,4-oxadiazole core and their therapeutic effects on acetaminophen (APAP)-induced acute liver injury” (Eur J Med Chem, 2018).
Active and inactive are the calls of the source. No cut-off for these calls is given here.

Key:
[1] = molecular target: T1, Nuclear factor erythroid 2-related factor 2 (Homo sapiens) (UniProt Q16236); experiment: Activation of Nrf2 in human HepG2-ARE-C8 cells assessed as induction of ARE-mediated luciferase activity at 0.1 uM after 24 hrs by luciferase reporter gene assay relative to control; type: cell-based
T1 sequence (whole entry): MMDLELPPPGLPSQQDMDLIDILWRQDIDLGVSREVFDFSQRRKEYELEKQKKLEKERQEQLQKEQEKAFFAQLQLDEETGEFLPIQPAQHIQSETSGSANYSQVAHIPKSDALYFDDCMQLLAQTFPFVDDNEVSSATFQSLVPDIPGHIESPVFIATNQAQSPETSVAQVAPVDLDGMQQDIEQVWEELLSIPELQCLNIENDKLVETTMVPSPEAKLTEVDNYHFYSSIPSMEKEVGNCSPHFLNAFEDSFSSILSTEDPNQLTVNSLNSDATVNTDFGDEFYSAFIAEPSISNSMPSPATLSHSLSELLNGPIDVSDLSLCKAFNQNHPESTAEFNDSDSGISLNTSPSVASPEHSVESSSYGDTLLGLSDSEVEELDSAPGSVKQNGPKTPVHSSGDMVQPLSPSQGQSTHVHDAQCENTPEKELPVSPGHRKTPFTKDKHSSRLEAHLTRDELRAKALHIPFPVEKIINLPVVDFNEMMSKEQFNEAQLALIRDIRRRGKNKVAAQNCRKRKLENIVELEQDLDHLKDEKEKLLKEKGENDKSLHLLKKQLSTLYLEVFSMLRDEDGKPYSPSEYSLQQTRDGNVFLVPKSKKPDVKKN
Summary of the method: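 HepG2-ARE-C8 cells stably carrying ARE-luciferase, grown in DMEM with 10% FBS at 37 °C and 5% CO2. Seeded at 5 × 10^4 cells/well, left overnight, then given compound diluted from a 10 mM DMSO stock for 24 h. Cells lysed and luciferase read as RLU. Inductivity = (RLUtest − RLUblank)/(RLUcontrol − RLUblank), with DMSO as control. Mean ± SEM of three experiments.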

[2] = molecular target: T1, Nuclear factor erythroid 2-related factor 2 (Homo sapiens); experiment: Activation of Nrf2 in human LO2 cells cotreated with Nrf2 siRNA assessed as increase in Nrf2 mRNA expression level at 20 uM by qRT-PCR analysis; type: cell-based
Summary of the method: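 LO2 cells plated at 7 × 10^5 per 60 mm dish and transfected with 50 nM Nrf2 siRNA (scrambled siRNA as control). After 24 h, fresh medium was added and cells grown a further 48 h. Then 20 μM compound for 12 h. Nrf2, NQO1, GCLM and HO-1 mRNA measured by qRT-PCR, normalized to GAPDH, as fold over control.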

In the case of `Cc1ccc(-c2noc(-c3ccc(F)c(F)c3)n2)cn1`, the Activity [1] is reported as 3.46 and the Activity [2] is reported as “Active”.
